Drawing on ChEMBL document CHEMBL4354873, “Rationally Designed Small-Molecule Inhibitors Targeting an Unconventional Pocket on the TLR8 Protein-Protein Interface” (J Med Chem, 2020), this text covers inhibition and Activity for one compound.

Calls of active or inactive are those of the source. The calls are words filed in the database; no cut-off is given here.

Series [1] concerns the target T1, Toll-like receptor 8 (Homo sapiens) (UniProt Q9NR97).
T1 sequence (whole entry): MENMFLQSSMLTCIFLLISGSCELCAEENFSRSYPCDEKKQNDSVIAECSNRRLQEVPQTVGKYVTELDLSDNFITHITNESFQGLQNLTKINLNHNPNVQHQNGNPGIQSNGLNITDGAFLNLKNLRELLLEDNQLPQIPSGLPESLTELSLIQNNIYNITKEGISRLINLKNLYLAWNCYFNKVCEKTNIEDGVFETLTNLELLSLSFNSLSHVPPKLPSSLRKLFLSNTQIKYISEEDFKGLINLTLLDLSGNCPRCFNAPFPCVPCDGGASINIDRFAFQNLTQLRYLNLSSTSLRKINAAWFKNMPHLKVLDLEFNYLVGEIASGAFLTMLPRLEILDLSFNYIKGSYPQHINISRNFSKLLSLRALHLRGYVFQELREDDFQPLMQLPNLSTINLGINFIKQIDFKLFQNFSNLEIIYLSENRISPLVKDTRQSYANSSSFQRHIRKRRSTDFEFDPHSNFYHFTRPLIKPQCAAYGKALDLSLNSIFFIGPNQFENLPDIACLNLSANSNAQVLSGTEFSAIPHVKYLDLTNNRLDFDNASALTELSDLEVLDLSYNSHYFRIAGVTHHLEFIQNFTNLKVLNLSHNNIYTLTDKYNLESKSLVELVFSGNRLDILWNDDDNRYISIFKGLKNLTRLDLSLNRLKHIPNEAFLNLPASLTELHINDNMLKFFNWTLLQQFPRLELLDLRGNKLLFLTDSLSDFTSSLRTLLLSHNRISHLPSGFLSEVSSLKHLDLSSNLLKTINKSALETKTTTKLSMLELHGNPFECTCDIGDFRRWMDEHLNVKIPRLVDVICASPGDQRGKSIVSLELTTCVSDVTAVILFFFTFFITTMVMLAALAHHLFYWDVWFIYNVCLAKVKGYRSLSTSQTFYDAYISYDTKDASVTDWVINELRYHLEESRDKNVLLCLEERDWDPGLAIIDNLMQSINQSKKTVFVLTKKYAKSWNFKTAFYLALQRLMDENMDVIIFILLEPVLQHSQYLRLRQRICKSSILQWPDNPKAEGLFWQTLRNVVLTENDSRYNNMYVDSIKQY
Nature of the series: Inhibition of R848 binding to human TLR8 ectodomain at 50 uM by isothermal titration calorimetry.

Series [2] addresses T1, Toll-like receptor 8 (Homo sapiens). Description: Inhibition of human TLR8 expressed in HEK-Blue cells assessed as inhibition of ssRNA06-induced NF-kappaB activation measured after 24 hrs by quanti-blue based SEAP reporter gene assay. The series is classed as cell-based. In outline: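 HEK-Blue TLR8 cells, 4 × 10⁴/well, stimulated with ssRNA06 in the presence of varying compound concentrations for 24 h at 37 °C. SEAP read with QUANTI-Blue at 620 nm. Normalized so ligand-treated cells are 100% activation and untreated cells 0%.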
(In general: In a reporter assay the amount or activity of a reporter protein is the signal.)

Series [3] is described as follows: Cytotoxicity against HEK-Blue cells expressing human TLR8 assessed as reduction in cell viability up to 100 uM measured after 24 hrs by CCK8 assay. The series is classed as cell-based. An outline of the steps: (§1)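 CCK-8 viability: compounds incubated 24 h at 37 °C with HEK-Blue TLR8 cells (4 × 10⁴ cells/well) or PBMCs (3 × 10⁶ cells/mL). CCK-8 was added at 1:10 for up to 2 h, then absorbance read at 450 nm. Values normalized to untreated cells as 100% survival.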

Series [4] concerns the target Toll-like receptor 1/2 (Homo sapiens) (UniProt O60603+Q15399). Description: Inhibition of human TLR1/2 expressed in HEK-Blue cells assessed as inhibition of Pam3CSK4-induced NF-kappaB activation at 20 uM measured after 24 hrs by quanti-blue based SEAP reporter gene assay. The series is classed as cell-based. In outline:
(§2)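 HEK-Blue SEAP format: 4 × 10⁴ cells/well in DMEM with ligand plus compound, 24 h at 37 °C. Supernatant mixed with QUANTI-Blue up to 1 h, then A620 read. Ligands: Pam3CSK4 100 ng/mL (TLR1/2), Pam2CSK4 100 ng/mL (TLR2/6), poly(I:C) 5 µg/mL (TLR3), LPS 20 ng/mL (TLR4), flagellin 50 ng/mL (TLR5), R848 1 µg/mL (TLR7), R848 2 µg/mL (TLR8), ODN2006 0.5 µM (TLR9). Mean ± s.d.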

The target of the next series is TLR2/TLR6 (Homo sapiens) (UniProt O60603+Q9Y2C9). Description: Inhibition of human TLR2/6 expressed in HEK-Blue cells assessed as inhibition of Pam2CSK4-induced NF-kappaB activation at 20 uM measured after 24 hrs by quanti-blue based SEAP reporter gene assay. The series is classed as cell-based. An outline of the steps:
as §2

The target in series [5] is Toll-like receptor 4 (Homo sapiens) (UniProt O00206). Description: Inhibition of human TLR4 expressed in HEK-Blue cells assessed as inhibition of LPS-induced NF-kappaB activation at 20 uM measured after 24 hrs by quanti-blue based SEAP reporter gene assay. The series is classed as cell-based. An outline of the steps: as §2
The target in series [6] is Toll-like receptor 5 (Homo sapiens) (UniProt O60602). Description: Inhibition of human TLR5 expressed in HEK-Blue cells assessed as inhibition of flagellin-induced NF-kappaB activation at 20 uM measured after 24 hrs by quanti-blue based SEAP reporter gene assay. The series is classed as cell-based. In outline:
as §2

Series [7] has as its target T1, Toll-like receptor 8 (Homo sapiens). Description: Inhibition of human TLR8 expressed in HEK-Blue cells assessed as inhibition of R848-induced IL-8 mRNA level at 1 uM measured after 8 hrs by Trizol reagent based qRT-PCR analysis. The series is classed as cell-based. In outline:
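RT-qPCR: HEK-Blue TLR8 cells seeded at 1 × 10⁶/well and grown 24 h, then switched to serum-free medium. Treated with R848 4 µg/mL ± compound 1 µM for 8 h. Total RNA extracted with TRIzol, reverse transcribed, TNF-α and IL-8 mRNA quantified. Three independent biological replicates, mean ± s.d.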
(Real-time PCR tracks product formation cycle by cycle.)

Series [8] shares this target. Description: Inhibition of TLR8 in human monocytes assessed as reduction in R848-induced TNFalpha production measured after 24 hrs by ELISA. The series is classed as cell-based. In outline: (§3)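 Human monocyte cell lines in RPMI 1640 with 10% FBS and 0.05 mM 2-mercaptoethanol, 1 × 10⁶/well, 24 h. After PBS washes, fresh RPMI added with R848 1 µg/mL and varying compound concentrations for 24 h. Supernatant TNF-α, IL-6 and IL-1β measured by ELISA.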
In general terms: In an ELISA, binding on a coated surface is turned into a signal by an enzyme label.

Series [9] has the same target. Description: Inhibition of TLR8 in human monocytes assessed as reduction in R848-induced IL6 production measured after 24 hrs by ELISA. The series is classed as cell-based. An outline of the steps:
as §3

Series [10] has the same target. Description: Inhibition of TLR8 in human monocytes assessed as reduction in R848-induced IL1beta production measured after 24 hrs by ELISA. The series is classed as cell-based. An outline of the steps: as §3
The next series concerns PBMC. Nature of the series: Cytotoxicity against rheumatoid arthritis patient-derived PBMC assessed as reduction in cell viability up to 80 uM measured after 24 hrs by CCK8 assay. The series is classed as cell-based. The following applies: human. An outline of the steps: as §1
In series [11] the target is T1, Toll-like receptor 8 (Homo sapiens). Nature of the series: Inhibition of TLR8 in rheumatoid arthritis patient-derived PBMC assessed as reduction in spontaneous TNFalpha production measured after 24 hrs by ELISA.

Toll-like receptor 5 (Homo sapiens), sequence (O60602 whole entry): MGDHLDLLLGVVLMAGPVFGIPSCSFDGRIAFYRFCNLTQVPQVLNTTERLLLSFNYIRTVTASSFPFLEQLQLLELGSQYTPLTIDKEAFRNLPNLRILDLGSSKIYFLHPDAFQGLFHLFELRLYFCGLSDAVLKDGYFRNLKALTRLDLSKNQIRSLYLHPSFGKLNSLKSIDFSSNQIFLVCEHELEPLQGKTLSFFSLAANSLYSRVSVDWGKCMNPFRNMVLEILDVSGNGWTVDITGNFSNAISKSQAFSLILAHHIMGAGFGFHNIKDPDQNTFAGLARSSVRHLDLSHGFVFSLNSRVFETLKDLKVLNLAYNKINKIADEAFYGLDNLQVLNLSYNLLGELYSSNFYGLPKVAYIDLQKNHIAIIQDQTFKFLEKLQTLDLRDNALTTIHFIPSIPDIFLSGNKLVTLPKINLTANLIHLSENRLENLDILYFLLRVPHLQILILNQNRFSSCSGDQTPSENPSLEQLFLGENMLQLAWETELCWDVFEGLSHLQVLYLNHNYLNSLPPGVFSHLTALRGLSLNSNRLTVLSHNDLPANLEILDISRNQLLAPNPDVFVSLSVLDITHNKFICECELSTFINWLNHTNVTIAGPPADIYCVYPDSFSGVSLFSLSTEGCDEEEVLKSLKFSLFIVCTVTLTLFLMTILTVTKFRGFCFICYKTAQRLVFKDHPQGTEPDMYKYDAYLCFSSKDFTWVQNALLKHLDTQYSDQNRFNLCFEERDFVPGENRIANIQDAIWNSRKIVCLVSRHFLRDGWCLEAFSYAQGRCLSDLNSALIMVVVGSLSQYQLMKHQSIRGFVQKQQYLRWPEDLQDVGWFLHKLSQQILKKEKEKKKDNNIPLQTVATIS
Toll-like receptor 4 (Homo sapiens), sequence (O00206 whole entry): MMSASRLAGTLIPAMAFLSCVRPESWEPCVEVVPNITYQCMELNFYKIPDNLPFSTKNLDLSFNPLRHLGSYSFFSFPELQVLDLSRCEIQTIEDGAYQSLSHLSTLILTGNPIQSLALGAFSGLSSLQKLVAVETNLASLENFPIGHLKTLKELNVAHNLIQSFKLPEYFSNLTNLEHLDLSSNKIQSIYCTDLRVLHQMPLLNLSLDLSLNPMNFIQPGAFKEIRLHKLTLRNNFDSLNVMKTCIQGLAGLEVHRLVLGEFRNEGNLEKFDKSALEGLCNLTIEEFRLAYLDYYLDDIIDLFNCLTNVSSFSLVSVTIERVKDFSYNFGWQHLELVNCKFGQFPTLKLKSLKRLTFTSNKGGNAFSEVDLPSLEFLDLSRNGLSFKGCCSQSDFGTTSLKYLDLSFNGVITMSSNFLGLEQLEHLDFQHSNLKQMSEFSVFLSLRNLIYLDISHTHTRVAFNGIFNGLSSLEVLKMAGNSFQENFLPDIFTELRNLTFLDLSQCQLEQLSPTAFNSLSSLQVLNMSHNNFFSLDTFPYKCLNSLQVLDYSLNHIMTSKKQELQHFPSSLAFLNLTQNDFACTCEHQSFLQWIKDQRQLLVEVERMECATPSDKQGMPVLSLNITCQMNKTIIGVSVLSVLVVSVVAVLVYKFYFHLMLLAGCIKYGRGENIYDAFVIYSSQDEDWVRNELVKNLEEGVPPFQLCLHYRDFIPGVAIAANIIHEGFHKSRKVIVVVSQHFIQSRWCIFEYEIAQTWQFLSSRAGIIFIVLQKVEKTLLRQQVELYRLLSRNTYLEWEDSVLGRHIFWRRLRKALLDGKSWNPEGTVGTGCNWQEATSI

Regarding `CSc1nnc(CCCO)n1-c1cc(C)c(C)c(C)c1`, the inhibition result in [1] and in series [7] was “Active” each time. The inhibition result in series [2], in series [8], in series [9], in series [10] and in [11] was “Dose-dependent effect” each time. Moreover, the Activity entry (in series [3]; with PBMC) was “Non-Toxic” each time. Moreover, the inhibition result (in series [4]; at TLR2/TLR6 (Homo sapiens); in series [5]; in [6]) was “inactive” each time.
